The record followed here is ChEMBL document CHEMBL4342496, “Design, Synthesis, Dynamic Docking, Biochemical Characterization, and in Vivo Pharmacokinetics Studies of Novel Topoisomerase II Poisons with Promising Antiproliferative Activity” (J Med Chem, 2020).

The source made the active and inactive calls. The calls are words filed in the database; no cut-off is given here. Some results are limits rather than exact numbers.

Series [1] is described as follows: Kinetic solubility in neutral buffer. Format: physicochemical. In short, it runs like this: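 Kinetic solubility measured in aqueous buffer at pH 7.4.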
Series [2] concerns the target T1, DNA topoisomerase 2-alpha (Homo sapiens, UniProt P11388). The series can be described thus: Poison activity at human topo2alpha assessed as induction of accumulation of topo-2/DNA cleavage complex formation at 200 uM using […] plasmid incubated for 6 mins by SYBR safe DNA stain based cleavage complex formation assay. In a few lines:
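Test compound at 200 μM was incubated with 1 U topoisomerase II and 500 ng […] plasmid for 6 min at 37 °C, with 1% DMSO final; vehicle and no-enzyme lanes served as controls. Products were run on a 1% agarose gel with SYBR Safe stain. The band intensity of linear DNA (form III) was quantified and normalized.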

Series [3] in a line: Half life in mouse plasma. Format: ADME, cell-free.
Series [4] can be described thus: Half life in mouse liver microsomes. The series is classed as ADME, Microsome. In general terms: Liver microsomes are a subcellular fraction often used to study metabolism.
Series [5] concerns the target T1, DNA topoisomerase 2-alpha. The series can be described thus: Inhibition of human topo2alpha by plasmid relaxation assay.
The nature of series [6]: Plasma concentration in mouse at 10 mg/kg, po after 1 hr. Format: ADME, organism-based. In a few lines:
(§1)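 Mice dosed orally at 10 mg/kg, with n = 3 animals per time point. Plasma concentration was followed over time, with sampling to at least 6 h.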

Series [7] can be described thus: Plasma concentration in mouse at 10 mg/kg, po after 6 hrs. Format: ADME, organism-based. In short, it runs like this:
as §1

T1 sequence (P11388 whole entry): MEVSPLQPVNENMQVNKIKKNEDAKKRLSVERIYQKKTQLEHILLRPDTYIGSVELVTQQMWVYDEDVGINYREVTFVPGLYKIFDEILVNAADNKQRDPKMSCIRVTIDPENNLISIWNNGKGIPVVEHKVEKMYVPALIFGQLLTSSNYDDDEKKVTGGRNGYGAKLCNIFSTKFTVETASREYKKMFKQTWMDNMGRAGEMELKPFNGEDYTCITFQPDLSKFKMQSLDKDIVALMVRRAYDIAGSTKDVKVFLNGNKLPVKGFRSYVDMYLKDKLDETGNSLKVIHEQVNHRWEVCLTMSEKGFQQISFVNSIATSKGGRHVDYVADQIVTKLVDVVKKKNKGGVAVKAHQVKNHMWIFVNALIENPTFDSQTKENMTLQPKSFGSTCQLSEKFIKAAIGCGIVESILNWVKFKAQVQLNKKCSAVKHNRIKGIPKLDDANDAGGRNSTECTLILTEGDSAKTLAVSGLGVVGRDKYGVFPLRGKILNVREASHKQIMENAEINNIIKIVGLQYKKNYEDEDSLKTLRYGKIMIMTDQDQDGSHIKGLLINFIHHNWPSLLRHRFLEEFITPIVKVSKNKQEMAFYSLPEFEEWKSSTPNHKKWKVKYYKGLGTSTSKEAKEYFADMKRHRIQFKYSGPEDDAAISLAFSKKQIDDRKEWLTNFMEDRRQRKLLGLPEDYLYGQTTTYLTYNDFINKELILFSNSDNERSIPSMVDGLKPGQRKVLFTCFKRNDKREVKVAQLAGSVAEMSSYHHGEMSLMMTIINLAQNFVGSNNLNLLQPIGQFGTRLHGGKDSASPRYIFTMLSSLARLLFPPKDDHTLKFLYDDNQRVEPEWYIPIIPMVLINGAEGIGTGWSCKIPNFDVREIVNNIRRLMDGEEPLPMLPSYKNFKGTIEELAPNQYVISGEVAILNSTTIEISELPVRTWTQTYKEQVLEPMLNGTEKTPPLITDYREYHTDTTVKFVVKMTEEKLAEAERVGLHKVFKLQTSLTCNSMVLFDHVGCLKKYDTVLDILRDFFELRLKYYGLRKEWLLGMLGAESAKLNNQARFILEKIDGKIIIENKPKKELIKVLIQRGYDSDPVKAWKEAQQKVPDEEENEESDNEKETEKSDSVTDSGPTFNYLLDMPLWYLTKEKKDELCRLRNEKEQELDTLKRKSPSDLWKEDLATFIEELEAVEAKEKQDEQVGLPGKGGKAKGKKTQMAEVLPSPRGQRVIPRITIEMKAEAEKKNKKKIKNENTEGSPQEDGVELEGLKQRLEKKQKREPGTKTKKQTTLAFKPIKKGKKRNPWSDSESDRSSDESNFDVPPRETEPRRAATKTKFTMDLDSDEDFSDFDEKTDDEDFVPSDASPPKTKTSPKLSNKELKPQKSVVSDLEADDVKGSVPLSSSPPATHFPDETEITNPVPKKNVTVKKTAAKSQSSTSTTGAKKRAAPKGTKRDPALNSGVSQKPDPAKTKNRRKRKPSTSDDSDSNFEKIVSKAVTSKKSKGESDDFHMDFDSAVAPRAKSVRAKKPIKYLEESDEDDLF

Take `O=C(Nc1cccc(OC(F)F)c1)c1c(O)n(-c2ccccc2)c(=S)n(-c2ccccc2)c1=O`: the Kinetic_solubility in series [1] was 208 µM. Besides, the result in series [2] was Active. Besides, the half-life – broadly, how long it takes for the measured level to halve – was over 120 min in series [3] and over 60 min in series [4].

In the case of `CC(C)Oc1cccc(NC(=O)c2c(O)n(-c3ccccc3)c(=S)n(-c3ccccc3)c2=O)c1`, the half-life in series [3] was over 120 min; in series [4], over 60 min.

For `O=C1NC(=S)NC(=O)C1C(=O)Nc1ccccc1` [MERBARONE], the IC50 (in general, the concentration at which inhibition is half-maximal) in series [5] was 40 µM.

Take `COc1cccc(CCNC(=O)c2c(O)n(-c3ccccc3)c(=S)n(-c3ccccc3)c2=O)c1`: the half-life in series [3] is over 120 min; in series [4], over 60 min.

With `O=C(Nc1cccc(C(F)F)c1)c1c(O)n(-c2ccccc2)c(=S)n(-c2ccccc2)c1=O`, the Kinetic_solubility in series [1] was determined as 238 µM. Moreover, the outcome in series [2] was Active. For the same compound, the half-life in series [3] is over 120 min; in series [4] it was over 60 min.

With `O=C(Nc1cccc(OC(F)(F)F)c1)c1c(O)n(-c2ccccc2)c(=S)n(-c2ccccc2)c1=O`, the Kinetic_solubility in series [1] worked out at 224 µM. In addition, the result in series [2] was Active. In addition, the values for the half-life in series [3] and in series [4] were over 120 min and over 60 min, respectively. The compound further showed a concentration at 1 h in series [6] of 400 ng/mL. Further, in series [7], the concentration at 6 h is 400 ng/mL.

In the case of `CC(F)(F)c1cccc(NC(=O)c2c(O)n(-c3ccccc3)c(=S)n(-c3ccccc3)c2=O)c1`, the half-life is over 120 min in series [3] and over 60 min in series [4].
